Measured values from ChEMBL document CHEMBL3351977, “Chemotherapy of leishmaniasis part XIII: design and synthesis of novel heteroretinoid-bisbenzylidine ketone hybrids as antileishmanial agents” (Bioorg Med Chem Lett, 2015).

How the values were obtained:
Leishmania donovani [1] = assay: Antileishmanial activity against amastigote stage of Leishmania donovani MHOM/IN/80/Dd8 infected in mouse J774.1 cells after 72 hrs by luciferase reporter gene assay; assay type: functional, organism-based
Outline: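 Intracellular L. donovani amastigotes growing inside macrophages were exposed to a concentration series. IC50 was obtained by nonlinear regression of the concentration-response curve with a four-parameter Hill equation. Values are mean ± S.D. of three independent experiments. Reference drugs were sodium stibogluconate and miltefosine.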

[2] = (§1) Cytotoxicity against African green monkey Vero cells assessed as cell viability after 72 hrs by MTT assay; assay type: cell-based; conditions: chlorocebus sabaeus, Vero cells
Outline: (§2)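 Vero cells were used, with viability read by MTT assay and podophyllotoxin as the reference cytotoxic drug. CC50 (50% maximum cytotoxic concentration) was estimated with a preformed template following Huber and Koella. Values are mean ± S.D. of three independent experiments.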

[3] = (§3) Selectivity index, ratio of CC50 for African green monkey Vero cells to IC50 for amastigote stage of Leishmania donovani MHOM/IN/80/Dd8; assay type: functional
Outline: (§4)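 SI was calculated as CC50 on Vero cells (MTT viability) divided by IC50 on L. donovani intramacrophagic amastigotes. IC50 came from four-parameter Hill regression and CC50 from a Huber–Koella template. Both are means of three independent experiments.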

Vero [4] = assay: as §1; assay type: cell-based; conditions: chlorocebus sabaeus, vero, 72 h; outline: as §2
Vero [5] = assay: as §3; assay type: functional; outline: as §4
Leishmania donovani [6] = assay: Ratio of Miltefosine IC50 to compound IC50 for amastigote stage of Leishmania donovani MHOM/IN/80/Dd8 infected in mouse J774.1 cells; assay type: functional
Leishmania donovani [7] = assay: Ratio of Sodium stibogluconate IC50 to compound IC50 for amastigote stage of Leishmania donovani MHOM/IN/80/Dd8 infected in mouse J774.1 cells; assay type: functional
[8] = Leishmania donovani, MHOM/IN/80/Dd8, J774.1, 72 h

Molecule | IC50 (Leishmania donovani [1]; [8]) | CC50 at 72 h [2] | Ratio CC50/IC50 [3] | other results
COc1ccc(/C=C2\CN(C(=O)c3cc(/C=C/C4C(C)=CCCC4(C)C)on3)C/C(=C\c3ccc(OC)cc3)C2=O)cc1 (stereo unspecified) | > 40 µM | – | – | –
COc1ccc(/C=C2\CN(C(=O)c3cc(/C=C/C4C(C)=CCCC4(C)C)on3)C/C(=C\c3ccc(OC)c(OC)c3)C2=O)cc1OC (stereo unspecified) | 3.75 µM | 45.8 µM | 12.2 | –
CC1=CCCC(C)(C)C1/C=C/c1cc(C(=O)N2C/C(=C\c3ccc(Cl)cc3)C(=O)/C(=C/c3ccc(Cl)cc3)C2)no1 (stereo unspecified) | > 40 µM | – | – | –
CC1=CCCC(C)(C)C1/C=C/c1cc(C(=O)N2C/C(=C\c3ccc(OCc4ccccc4)cc3)C(=O)/C(=C/c3ccc(OCc4ccccc4)cc3)C2)no1 (stereo unspecified) | > 40 µM | – | – | –
SODIUM ANTIMONY GLUCONATE [listing 1 of 2 here] | – | – | – | IC50 (Leishmania donovani [1]; j774.1): 53.1 µM; CC50 (Vero [4]): > 400 µM
COc1cc(/C=C2\CN(C(=O)c3cc(/C=C/C4C(C)=CCCC4(C)C)on3)C/C(=C\c3cc(OC)c(OC)c(OC)c3)C2=O)cc(OC)c1OC (stereo unspecified) | 4.7 µM | 25.3 µM | 5.38 | –
SODIUM ANTIMONY GLUCONATE [listing 2 of 2 here] | – | – | – | Ratio CC50/IC50 (Vero [5]): > 7.53
CCCCCCCCCCCCCCCCOP(=O)([O-])OCC[N+](C)(C)C [MILTEFOSINE] | 8.1 µM | – | 6.52 | –
CCOc1cc(/C=C2\CN(C(=O)c3cc(/C=C/C4C(C)=CCCC4(C)C)on3)C/C(=C\c3ccc(O)c(OCC)c3)C2=O)ccc1O (stereo unspecified) | 6.1 µM | 27.7 µM | 4.53 | –
COc1ccccc1/C=C1\CN(C(=O)c2cc(/C=C/C3C(C)=CCCC3(C)C)on2)C/C(=C\c2ccccc2OC)C1=O (stereo unspecified) | > 20 µM | – | – | –
COc1cc(/C=C2\CN(C(=O)c3cc(/C=C/C4C(C)=CCCC4(C)C)on3)C/C(=C\c3ccc(O)c(OC)c3)C2=O)ccc1O (stereo unspecified) | 1.83 µM | 23.4 µM | 12.81 | –
COc1cc(/C=C2\CN(C(=O)c3cc(/C=C/C4C(C)=CCCC4(C)C)on3)C/C(=C\c3ccc(OCc4ccccc4)c(OC)c3)C2=O)ccc1OCc1ccccc1 (stereo unspecified) | 5.02 µM | > 400 µM | >79.68 | Ratio IC50 (Leishmania donovani [6]): 1.6; Ratio IC50 (Leishmania donovani [7]): 10
